Test results reported in ChEMBL document CHEMBL4406806, “Design, Synthesis, and Characterization of Ogerin-Based Positive Allosteric Modulators for G Protein-Coupled Receptor 68 (GPR68)” (J Med Chem, 2019).
The source made the active and inactive calls. The rule behind the calls is not given here.

What was measured:
[1] = target: G-protein coupled receptor 68 (Homo sapiens) (UniProt Q15743); test: (§1) Positive allosteric modulation of human GPR68 expressed in HEK293T cells co-expressing Gs assessed as stimulation of proton-mediated cAMP production by measuring allosteric affinity cooperativity in HBSS buffer containing pH 6.8 to 8.2 HEPES/pH 8.3 to 8.6 TAPS measured after 20 to 30 mins in presence of PDE inhibitor Ro 20-1724 by luciferase-glo reporter gene assay; assay type: functional, cell-based
Summary of the method: (§2)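 Transient co-transfection of HEK293T with receptor and GloSensor plasmids using PEI, overnight, then replated in DMEM + 1% dFBS for 6–24 h. Luciferin 3.5 mM loaded for 1 h at 37 °C in HBSS/20 mM TAPS, pH 8.40. Proton series: Ca/Mg-free HBSS with MES (pH 5.60–6.70), HEPES (6.80–8.20) or TAPS (8.30–8.60), plus 10 μM Ro 20-1724. BSA 1 mg/mL added where solubility required. Luminescence read at 20–30 min. At least six 16-point proton curves across modulator concentrations, quadruplicate, ≥3 independent assays.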

[2] = target: G-protein coupled receptor 68 (Homo sapiens) (UniProt Q15743); test: as §1, with “efficacy” for “allosteric affinity”; assay type: functional, cell-based; summary of the method: as §2
[3] = target: G-protein coupled receptor 68 (Homo sapiens) (UniProt Q15743); test: Positive allosteric modulation of human GPR68 expressed in HEK293T cells co-expressing Gs assessed as stimulation of proton-mediated cAMP production by measuring allosteric binding affinity in HBSS buffer containing pH 6.8 to 8.2 HEPES/pH 8.3 to 8.6 TAPS measured after 20 to 30 mins in presence of PDE inhibitor Ro 20-1724 by luciferase-glo reporter gene assay; assay type: functional, cell-based; summary of the method: as §2
[4] = target: G-protein coupled receptor 68 (Homo sapiens) (UniProt Q15743); test: as §1, with “index” for “affinity cooperativity”; assay type: functional, cell-based; summary of the method: as §2
[5] = target: G-protein coupled receptor 68 (Homo sapiens) (UniProt Q15743); test: as §1, with “production” for “production by measuring allosteric affinity cooperativity”; assay type: functional, cell-based; summary of the method: as §2
[6] = target: G-prodeshotein coupled receptor 4 (Homo sapiens) (UniProt P46093); test: as §1, with “GPR4” for “GPR68”, “production” for “production by measuring allosteric affinity cooperativity”; assay type: functional, cell-based; summary of the method: as §2
[7] = target: G-protein coupled receptor 65 (Homo sapiens) (UniProt Q8IYL9); test: as §1, with “GPR65” for “GPR68”, “production” for “production by measuring allosteric affinity cooperativity”; assay type: functional, cell-based; summary of the method: as §2
[8] = target: G-prodeshotein coupled receptor 4 (Homo sapiens) (UniProt P46093); test: as §1, with “GPR4” for “GPR68”, “at higher concentration” for “by measuring allosteric affinity cooperativity”; assay type: functional, cell-based; summary of the method: as §2
[9] = target: G-protein coupled receptor 65 (Homo sapiens) (UniProt Q8IYL9); test: as §1, with “GPR65” for “GPR68”, “at higher concentration” for “by measuring allosteric affinity cooperativity”; assay type: functional, cell-based; summary of the method: as §2
Adenosine receptor A2a [10] = target: T1, Adenosine receptor A2a (Homo sapiens, UniProt P29274); test: Displacement of [3H]ZM241385 from recombinant human A2A receptor incubated for 90 mins under dark condition by microbeta scintillation method
Adenosine receptor A2a [11] = target: T1, Adenosine receptor A2a; test: Agonist activity at recombinant human A2A receptor expressed in HEK293T cells co-expressing Gs assessed as stimulation of cAMP accumulation measured after 15 mins by Glosensor chemiluminescence assay; assay type: functional, cell-based
Adenosine receptor A2a [12] = target: T1, Adenosine receptor A2a; test: Inverse agonist activity at recombinant human A2A receptor expressed in HEK293T cells co-expressing Gs assessed as decrease in cAMP accumulation measured after 15 mins by Glosensor chemiluminescence assay; assay type: functional, cell-based
Adenosine receptor A2a [13] = target: T1, Adenosine receptor A2a; test: Antagonist activity at recombinant human A2A receptor expressed in HEK293T cells co-expressing Gs assessed as inhibition of NECA-stimulated cAMP accumulation preincubated for 15 mins followed by NECA addition and measured after 15 mins by Glosensor chemiluminescence assay; assay type: functional, cell-based
[14] = target: T2, Atypical chemokine receptor 3 (Homo sapiens, UniProt P25106); test: Agonist activity at human ACKR3 expressed in HTLA cells assessed as stimulation of beta-arrestin recruitment at 1 uM incubated for 16 to 20 hrs by bright-glo luminescence assay; assay type: cell-based
[15] = target: G-protein coupled receptor 68 (Mus musculus) (UniProt Q8BFQ3); test: as §1, with “mouse” for “human”; assay type: functional, cell-based
Summary of the method: (§3)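 α, β and KB obtained by fitting proton responses with and without modulator to the standard allosteric operational model. Overall index is log(αβ/KB). Values are mean ± SEM from ≥3 independent assays, each run in triplicate or quadruplicate.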

[16] = target: G-protein coupled receptor 68 (Mus musculus) (UniProt Q8BFQ3); test: as §1, with “mouse” for “human”, “efficacy” for “allosteric affinity”; assay type: functional, cell-based; summary of the method: as §3
[17] = target: G-protein coupled receptor 68 (Mus musculus) (UniProt Q8BFQ3); test: as §1, with “mouse” for “human”, “index” for “affinity cooperativity”; assay type: functional, cell-based; summary of the method: as §3
[18] = target: T3, 5-hydroxytryptamine receptor 2B (Homo sapiens, UniProt P41595); test: Displacement of [3H]LSD from recombinant human 5HT2B stably expressed in HEK cell membranes incubated for 90 mins under dark condition by microbeta scintillation counting analysis
[19] = target: T3, 5-hydroxytryptamine receptor 2B; test: Agonist activity at human 5HT2B receptor expressed in Flp-In-HEK cells co-expressing Gq assessed as stimulation of calcium mobilization measured for 2 mins by fluo-4 calcium dye-based FLIPR assay; assay type: functional, cell-based
Summary of the method: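 HEK293 cells stably expressing 5-HT2B, seeded overnight (16–20 h) on poly-L-Lys in DMEM + 1% dFBS. Fluo-4 Direct dye loaded for 1 h at 37 °C in HBSS/20 mM HEPES/2.5 mM probenecid, pH 7.40. Drug diluted in buffer with 1 mg/mL BSA and 0.1 mg/mL ascorbic acid. Fluorescence read for 2 min; peak fold of basal within the first minute.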

[20] = target: T3, 5-hydroxytryptamine receptor 2B; test: Antagonist activity at human 5HT2B receptor expressed in Flp-In-HEK cells co-expressing Gq assessed as inhibition of 5HT-induced stimulation of calcium mobilization preincubated for 10 mins followed by 5HT addition by fluo-4 calcium dye-based FLIPR assay; assay type: functional, cell-based
[21] = target: T2, Atypical chemokine receptor 3; test: Agonist activity at human ACKR3 expressed in HTLA cells assessed as stimulation of beta-arrestin recruitment incubated for 16 to 20 hrs by bright-glo luminescence assay; assay type: cell-based
Summary of the method: (§4)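 Tango arrestin assay in HTLA cells transfected with receptor DNA overnight in DMEM + 10% FBS, then replated on poly-L-Lys in DMEM + 1% dFBS. Drugs added 6 h later and incubated overnight (16–20 h). Medium removed, Bright-Glo added, luminescence counted.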

[22] = target: T4, Melatonin receptor type 1A (Homo sapiens, UniProt P48039); test: Agonist activity at human MT1 receptor expressed in HTLA cells assessed as stimulation of beta-arrestin recruitment at 1 uM incubated for 16 to 20 hrs by bright-glo luminescence assay; assay type: cell-based
[23] = target: T5, Melatonin receptor type 1B (Homo sapiens) (UniProt P49286); test: Agonist activity at human MT2 receptor expressed in HTLA cells assessed as stimulation of beta-arrestin recruitment at 1 uM incubated for 16 to 20 hrs by bright-glo luminescence assay; assay type: cell-based
T5 sequence (whole entry): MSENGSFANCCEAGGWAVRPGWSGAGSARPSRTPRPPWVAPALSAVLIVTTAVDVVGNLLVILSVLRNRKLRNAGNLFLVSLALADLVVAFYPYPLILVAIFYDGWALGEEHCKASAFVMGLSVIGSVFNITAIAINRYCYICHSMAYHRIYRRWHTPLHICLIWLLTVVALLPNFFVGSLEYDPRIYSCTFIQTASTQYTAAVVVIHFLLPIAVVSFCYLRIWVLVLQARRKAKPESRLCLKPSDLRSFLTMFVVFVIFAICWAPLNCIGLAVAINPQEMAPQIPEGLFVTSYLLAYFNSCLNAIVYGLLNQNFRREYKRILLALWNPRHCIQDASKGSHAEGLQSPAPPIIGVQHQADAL

[24] = target: T4, Melatonin receptor type 1A; test: Agonist activity at human MT1 receptor expressed in HTLA cells assessed as stimulation of beta-arrestin recruitment incubated for 16 to 20 hrs by bright-glo luminescence assay; assay type: cell-based; summary of the method: as §4
[25] = target: T6, Melatonin receptor type 1B (Homo sapiens, UniProt P49286); test: Agonist activity at human MT2 receptor expressed in HTLA cells assessed as stimulation of beta-arrestin recruitment incubated for 16 to 20 hrs by bright-glo luminescence assay; assay type: cell-based; summary of the method: as §4
T6 sequence (P49286 whole entry): T5 sequence (whole entry)

[26] = target: T5, Melatonin receptor type 1B (Homo sapiens); test: Agonist activity at human MT2 receptor expressed in HTLA cells assessed as stimulation of beta-arrestin recruitment incubated for 16 to 20 hrs by bright-glo luminescence assay relative to control; assay type: cell-based; summary of the method: as §4
[27] = Drug uptake in Swiss albino mouse plasma at 25 mg/kg, ip administered as single dose measured after 0.5 hrs; assay type: ADME, organism-based
[28] = Drug uptake in Swiss albino mouse brain at 25 mg/kg, ip administered as single dose measured after 0.5 hrs; assay type: ADME, organism-based; details: read-out: Drug uptake
[29] = Drug uptake in Swiss albino mouse plasma at 25 mg/kg, ip administered as single dose measured up to 2 hrs; assay type: ADME, organism-based; details: in vivo
[30] = Drug uptake in Swiss albino mouse brain at 25 mg/kg, ip administered as single dose measured up to 2 hrs; assay type: ADME, organism-based; details: in vivo
[31] = Toxicity in Swiss albino mouse assessed as effect on clinical parameter at 25 mg/kg, ip administered as single dose; assay type: organism-based; details: in vivo

T2 sequence (P25106 whole entry): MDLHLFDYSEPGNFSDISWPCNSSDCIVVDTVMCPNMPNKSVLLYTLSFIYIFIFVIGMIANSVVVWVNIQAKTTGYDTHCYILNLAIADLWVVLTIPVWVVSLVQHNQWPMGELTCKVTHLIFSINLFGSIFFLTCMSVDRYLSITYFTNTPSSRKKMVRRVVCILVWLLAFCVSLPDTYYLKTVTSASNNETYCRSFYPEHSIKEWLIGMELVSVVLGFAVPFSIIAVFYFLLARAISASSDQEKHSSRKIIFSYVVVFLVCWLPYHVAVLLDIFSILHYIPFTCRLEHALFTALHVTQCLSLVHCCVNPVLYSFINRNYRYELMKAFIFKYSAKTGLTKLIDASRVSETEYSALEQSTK
Chain of G-prodeshotein coupled receptor 4 (Homo sapiens) (P46093 whole entry, looked up): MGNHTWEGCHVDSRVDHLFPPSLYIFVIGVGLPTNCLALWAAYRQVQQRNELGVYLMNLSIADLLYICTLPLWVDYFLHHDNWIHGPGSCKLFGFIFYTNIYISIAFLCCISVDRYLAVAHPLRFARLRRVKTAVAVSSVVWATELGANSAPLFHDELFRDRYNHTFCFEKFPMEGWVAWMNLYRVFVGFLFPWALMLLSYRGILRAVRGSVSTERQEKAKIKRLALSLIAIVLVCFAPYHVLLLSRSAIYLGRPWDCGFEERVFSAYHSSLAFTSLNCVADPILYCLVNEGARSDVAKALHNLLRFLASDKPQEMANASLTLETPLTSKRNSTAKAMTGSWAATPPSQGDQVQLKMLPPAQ
Chain of G-protein coupled receptor 65 (Homo sapiens) (Q8IYL9 whole entry): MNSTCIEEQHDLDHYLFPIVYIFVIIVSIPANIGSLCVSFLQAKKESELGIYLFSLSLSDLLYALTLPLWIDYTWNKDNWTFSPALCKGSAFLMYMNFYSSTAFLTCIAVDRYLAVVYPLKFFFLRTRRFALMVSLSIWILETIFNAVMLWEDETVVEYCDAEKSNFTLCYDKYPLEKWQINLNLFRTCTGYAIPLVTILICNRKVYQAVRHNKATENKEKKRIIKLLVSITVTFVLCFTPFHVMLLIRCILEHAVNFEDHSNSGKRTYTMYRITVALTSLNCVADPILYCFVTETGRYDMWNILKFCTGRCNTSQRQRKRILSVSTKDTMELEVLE
T1 sequence (P29274 whole entry): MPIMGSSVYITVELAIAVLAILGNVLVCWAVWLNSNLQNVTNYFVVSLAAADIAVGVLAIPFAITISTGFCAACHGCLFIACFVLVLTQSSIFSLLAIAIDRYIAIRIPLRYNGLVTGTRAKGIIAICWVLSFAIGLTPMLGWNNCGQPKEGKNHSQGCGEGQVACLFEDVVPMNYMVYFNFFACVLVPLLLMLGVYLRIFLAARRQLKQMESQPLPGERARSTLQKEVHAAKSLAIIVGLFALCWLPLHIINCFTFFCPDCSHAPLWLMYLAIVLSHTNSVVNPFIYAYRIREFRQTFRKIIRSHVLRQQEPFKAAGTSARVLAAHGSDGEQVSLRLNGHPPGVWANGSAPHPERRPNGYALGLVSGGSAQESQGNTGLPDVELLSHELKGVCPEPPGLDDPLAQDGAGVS
Chain of G-protein coupled receptor 68 (Mus musculus) (Q8BFQ3 whole entry): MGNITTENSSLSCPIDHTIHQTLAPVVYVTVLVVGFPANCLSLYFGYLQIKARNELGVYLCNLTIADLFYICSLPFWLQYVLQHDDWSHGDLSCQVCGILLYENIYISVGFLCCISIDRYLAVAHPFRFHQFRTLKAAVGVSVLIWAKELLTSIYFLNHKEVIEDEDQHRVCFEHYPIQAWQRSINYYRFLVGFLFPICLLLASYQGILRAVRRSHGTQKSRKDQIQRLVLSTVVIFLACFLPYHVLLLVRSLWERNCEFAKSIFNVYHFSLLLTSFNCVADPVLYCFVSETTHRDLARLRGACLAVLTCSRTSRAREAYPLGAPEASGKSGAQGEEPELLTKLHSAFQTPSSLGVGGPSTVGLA
T3 sequence (P41595 whole entry): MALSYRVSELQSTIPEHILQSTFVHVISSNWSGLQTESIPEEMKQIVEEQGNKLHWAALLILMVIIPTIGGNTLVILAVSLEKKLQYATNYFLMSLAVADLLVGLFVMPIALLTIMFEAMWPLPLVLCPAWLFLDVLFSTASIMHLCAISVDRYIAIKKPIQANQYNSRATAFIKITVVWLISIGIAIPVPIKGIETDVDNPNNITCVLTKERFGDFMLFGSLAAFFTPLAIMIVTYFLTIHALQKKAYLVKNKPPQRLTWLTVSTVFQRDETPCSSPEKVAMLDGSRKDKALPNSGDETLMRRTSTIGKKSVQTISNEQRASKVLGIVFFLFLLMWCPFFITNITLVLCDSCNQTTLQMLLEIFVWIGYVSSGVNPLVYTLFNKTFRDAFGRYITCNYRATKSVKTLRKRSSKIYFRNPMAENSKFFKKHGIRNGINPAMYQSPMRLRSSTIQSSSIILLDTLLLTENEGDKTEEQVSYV
Chain of G-protein coupled receptor 68 (Homo sapiens) (Q15743 whole entry): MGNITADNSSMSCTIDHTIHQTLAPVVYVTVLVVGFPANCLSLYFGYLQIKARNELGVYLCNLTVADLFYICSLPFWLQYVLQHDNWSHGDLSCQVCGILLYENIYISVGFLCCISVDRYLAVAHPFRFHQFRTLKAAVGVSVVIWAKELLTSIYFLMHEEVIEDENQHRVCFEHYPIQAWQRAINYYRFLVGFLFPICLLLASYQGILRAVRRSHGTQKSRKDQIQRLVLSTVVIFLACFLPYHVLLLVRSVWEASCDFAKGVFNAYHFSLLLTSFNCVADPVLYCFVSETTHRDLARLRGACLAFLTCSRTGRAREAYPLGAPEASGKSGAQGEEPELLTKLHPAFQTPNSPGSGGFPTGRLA
T4 sequence (P48039 whole entry): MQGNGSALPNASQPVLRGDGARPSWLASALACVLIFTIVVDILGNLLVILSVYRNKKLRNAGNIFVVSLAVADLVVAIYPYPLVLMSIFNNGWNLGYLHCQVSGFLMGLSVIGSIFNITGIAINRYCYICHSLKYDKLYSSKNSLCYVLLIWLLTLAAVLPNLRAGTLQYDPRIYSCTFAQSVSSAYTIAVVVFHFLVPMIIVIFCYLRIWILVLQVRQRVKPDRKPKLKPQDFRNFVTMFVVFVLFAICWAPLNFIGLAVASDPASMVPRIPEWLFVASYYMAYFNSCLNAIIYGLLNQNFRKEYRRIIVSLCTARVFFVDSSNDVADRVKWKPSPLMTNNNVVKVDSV

SMILES	log(activity) [1]	log(activity) [2]	pKb [3]	Activity_index [4]	Activity [5]	Activity [6]	Activity [7]	Activity index [4]	Activity [8]	Activity [9]	Activity [14]	log(activity) [15]	log(activity) [16]	Activity index [17]	Ki ([18]; read-out: Ki) [nM]	Ki ([18]; read-out: pKi (converted)) [nM]	Activity [19]	Ki [20] [nM]	other results
CC(=O)c1cccc(-c2nc(N)nc(NCc3ccccc3)n2)c1	inactive	inactive	inactive	inactive	inactive	inactive	inactive	–	–	–	–	–	–	–	–	–	–	–	–
Nc1nc(NCCCc2ccccc2)nc(-c2cc(Cl)ccc2CO)n1	1.03	0.01	–	–	–	–	–	6.38	inactive	inactive	Active	0.99	0.13	5.98	295	100 to 316	inactive	212	EC50 [21]: 690 nM
Nc1nc(NCc2ccc(Oc3ccccc3)cc2)nc(-c2c(F)cccc2CO)n1	0.9	0.06	–	–	Dose-dependent effect	–	–	6.83	inactive	inactive	–	1.26	0.09	6.46	219	100 to 316	inactive	310	Activity [22]: Active; Activity [23]: Active; EC50 [24]: 320 nM; Kd [24]: 5900 nM; EC50 [25]: 540 nM; Kd [25]: 1100 nM; Emax [26]: 24%; concentration at 0.5 h [27]: > 10 µM; concentration at 0.5 h [28]: > 10 µM; Drug uptake [29]: Active; Drug uptake [30]: Active; Activity [31]: Non-Toxic
Nc1nc(NCCc2ccccc2)nc(-c2cc(Cl)ccc2CO)n1	1.09	0.03	–	–	–	–	–	6.26	inactive	inactive	Active	1.06	0.13	5.92	209	100 to 316	inactive	678	EC50 [21]: 1700 nM

Second part, led by results:

log(activity) [1]	log(activity) [2]	pKb [3]	Activity_index [4]	Activity [5]	Activity [6]	Activity [7]	Activity index [4]	Activity [8]	Activity [9]	Activity [14]	log(activity) [15]	log(activity) [16]	Activity index [17]	Ki ([18]; read-out: Ki) [nM]	Ki ([18]; read-out: pKi (converted)) [nM]	Activity [19]	Ki [20] [nM]	SMILES	other results
0.49	0.41	–	–	–	–	–	6.11	inactive	inactive	inactive	1.41	-0.02	5.68	–	–	–	–	Nc1nc(NCc2ccc(Cl)cc2)nc(-c2ccccc2CO)n1	Ki (Adenosine receptor A2a [10]): 300 nM; Activity (Adenosine receptor A2a [11]): inactive; IC50 (Adenosine receptor A2a [12]): 1700 nM; Ki (Adenosine receptor A2a [13]): 6700 nM
0.62	0.21	–	–	–	–	–	6.35	–	–	–	0.91	0.08	5.89	–	–	–	–	Nc1nc(NCCCCc2ccccc2)nc(-c2ccccc2CO)n1	–
inactive	inactive	inactive	inactive	inactive	inactive	inactive	–	–	–	–	–	–	–	–	–	–	–	Nc1nc(NCc2ccccc2)nc(-c2cccc(CO)c2)n1	–
0.6	0.36	–	–	Dose-dependent effect	–	–	5.31	–	–	–	0.8	0.04	4.97	–	–	–	–	Nc1nc(NCc2ccccc2)nc(-c2ccccc2CO)n1	–
inactive	inactive	inactive	inactive	inactive	inactive	inactive	–	–	–	–	–	–	–	–	–	–	–	CN(C)c1nc(NCc2ccccc2)nc(-c2ccccc2CO)n1	–
